Experimental data as given in ChEMBL document CHEMBL4706486, “Usnic acid derivatives as tau-aggregation and neuroinflammation inhibitors” (Eur J Med Chem, 2020).
The source made the active and inactive calls. The calls are words filed in the database; no cut-off is given here.

Tests used:
[1] = test system: BV-2; test: Cytotoxicity against mouse BV-2 cells at 20 uM measured after 24 hrs by MTT assay; assay type: cell-based; details: bv-2, 24 h
Method in brief: (§1)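 Cells in high-glucose DMEM with 10% FBS, 5% CO₂, 37 °C, seeded 3000–5000/well, exposed to compound 24 h. MTT (0.5 mg/mL) 4 h, formazan dissolved in DMSO, absorbance 570 nm (reference 630 nm). Viability as percent of untreated control; mean ± SD, three independent experiments.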

[2] = organism: Homo sapiens; test: Inhibition of acetyl-PHF6 amide self-aggregation (unknown origin) in pH 7.4 phosphate buffer at 10 uM and 25 degreeC measured every 1 min for 120 mins under shaking condition by ThT fluorescence assay relative to control
Method in brief: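 AcPHF6 dissolved in HFIP, dried overnight, 1 mM water stock used at once. Final 100 μM peptide, 20 μM ThT, 10 μM compound (≤0.1% DMSO) in 50 mM phosphate buffer pH 7.4, 25 °C. Ex 440/em 490 nm read each minute for 120 min, 10 s shaking (400 rpm) before each read. Inhibition from mean signal at 50–60 min; ≥3 wells; mean ± SD of three experiments; DMSO negative control.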

[3] = organism: Homo sapiens; test: Inhibition of acetyl-PHF6 amide self-aggregation (unknown origin) in pH 7.4 phosphate buffer assessed as absence of fibrillar material at 20 uM and 25 degreeC measured after 10 mins by phosphotungstic acid staining based TEM analysis
[4] = organism: Homo sapiens; test: Inhibition of acetyl-PHF6 amide self-aggregation (unknown origin) in pH 7.4 phosphate buffer assessed as decrease in absorbance intensity at 10 uM and 25 degreeC measured immediately after 10 sec vibration per minute for 120 mins under shaking condition by circular dichroism spectroscopy
Method in brief: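 Fresh samples of 100 μM AcPHF6 with 10 μM compound (≤0.1% DMSO) in 50 mM phosphate buffer pH 7.4. 10 s vibration per minute at 25 °C over 120 min. Spectra 260–200 nm, 1 mm quartz cell, 1 nm bandwidth, 50 nm/min scan. Solvent and compound contributions subtracted, converted to Δε per residue, Savitzky-Golay smoothed.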

[5] = test system: Rattus norvegicus; test: Cognitive enhancing effect in Sprague-Dawley rat model of OA-induced dementia assessed as increase in number of platform crossing at 10 mg/kg, ip administered for 7 days by Morris water maze test; assay type: functional, organism-based; details: time 7.0 day
Method in brief: (§2)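 Male SD rats (n = 8/group), ip dosing at 5 or 10 mg/kg in saline with 8% DMSO and 1% Tween-80 for 7 days, then OA (300 ng in 1.5 μL saline) microinjected into right dorsal hippocampus. Dosing continued 7 days after OA. Morris water maze: 5 training days recording escape latency, distance and swim speed; day-6 probe trial, platform removed, 60 s search, quadrant time and crossings counted. Two-way ANOVA versus model; SEM.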

[6] = Acute toxicity in Sprague-Dawley rat model of OA-induced dementia assessed as effect on body weight at 5 to 10 mg/kg, ip administered for 14 days; details: in vivo, 336 h
[7] = molecular target: Microtubule-associated protein tau (Homo sapiens) (UniProt P10636); test: Inhibition of heparin-induced recombinant full length His-tagged 2N4R tau self-aggregation (unknown origin) expressed in Escherichia coli BL21 (DE3) at 10 uM measured after 6 mins by ThT fluorescence assay
Method in brief: (§3)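 His-tagged full-length 2N4R tau from E. coli BL21(DE3) (pET-28a, 1 mM IPTG, 37 °C), BCA-quantified, stored −80 °C. 10 μM tau with 10 μM compound and 1 mM DTT in 1× PBS at 37 °C, aggregation started with 10 μM heparin (MW 6117), 10 μM ThT. Ex 440/em 490 nm, read every 4 min with 2 min shaking (600 rpm) before reading.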

[8] = organism: Homo sapiens; test: Inhibition of acetyl-PHF6 amide self-aggregation (unknown origin) in pH 7.4 phosphate buffer assessed as appearance of dot like structure with <5 nm at 20 uM and 25 degreeC measured after 10 mins by phosphotungstic acid staining based TEM analysis
[9] = Toxicity in Sprague-Dawley rat model of OA-induced dementia assessed as effect on swimming speed at 5 to 10 mg/kg, ip administered for 7 days; assay type: organism-based; details: in vivo, 168 h, dose 5-10 mg/kg, time 7 day
Method in brief: (§4)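 Adult male SD rats (260-280 g), n = 8 per group. Compound given ip at 5 or 10 mg/kg daily for 7 days in saline with 8% DMSO and 1% Tween-80 cosolvent; controls got vehicle. Okadaic acid (300 ng in 1.5 μL saline) then injected stereotaxically into right dorsal hippocampus under isoflurane, and ip dosing continued 7 more days. Body weight recorded throughout; swimming speed recorded in Morris water maze.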

[10] = test system: Rattus norvegicus; test: Cognitive enhancing effect in Sprague-Dawley rat model of OA-induced dementia assessed as average escape latency time to hidden platform at 5 to 10 mg/kg, ip administered for 7 days by Morris water maze test (reference value: 12.5 to 37.2 sec); assay type: functional; details: dose 5-10 mg/kg; time 7 day; method in brief: as §2
[11] = Acute toxicity in Sprague-Dawley rat model of OA-induced dementia assessed as mortality at 5 to 10 mg/kg, ip administered for 7 days; assay type: organism-based; details: in vivo, 168 h, dose 5-10 mg/kg, time 7 day; method in brief: as §4
[12] = test system: BV-2; test: Antiinflammatory activity in mouse BV-2 cells assessed as inhibition of LPS-induced NO production at 10 uM pretreated with compound for 1 hr followed by LPS stimulation and measured after 18 hrs by Griess assay relative to control; assay type: functional; details: time 19 hrs
Method in brief: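 BV2 microglia grown in high-glucose DMEM with 10% FBS, seeded at 3 × 10^4 cells/well, preincubated with compound 1 h, then LPS (final 1 µg/ml) for 18 h. Supernatant mixed with equal volume Griess reagent, 10 min at 25 °C, absorbance 540 nm. Inhibition = (F_L−F_C)/(F_L−F₀) × 100. Mean ± SD, three independent experiments.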

[13] = test system: SH-SY5Y; test: Cytotoxicity against human SH-SY5Y cells assessed as reduction in cell survival at 30 uM measured after 24 hrs by MTT assay; assay type: cell-based; method in brief: as §1
[14] = test system: Rattus norvegicus; test: Cognitive enhancing effect in Sprague-Dawley rat model of OA-induced dementia assessed as increase in time spent in virtual platform quadrant at 10 mg/kg, ip administered for 7 days by Morris water maze test; assay type: functional, organism-based; details: time 7.0 day; method in brief: as §2
[15] = test system: L02; test: Cytotoxicity against human L02 cells assessed as effect on cell viability at <=40 uM measured after 24 hrs by MTT assay; assay type: cell-based; details: l02, 24 h; method in brief: as §1
[16] = molecular target: Microtubule-associated protein tau (Homo sapiens) (UniProt P10636); test: Inhibition of heparin-induced recombinant full length His-tagged 2N4R tau self-aggregation (unknown origin) expressed in Escherichia coli BL21 (DE3) assessed as reduction in aggregate formation at 10 uM measured after 6 mins by ThT fluorescence assay relative to control; method in brief: as §3

Chain of Microtubule-associated protein tau (Homo sapiens) (P10636 whole entry): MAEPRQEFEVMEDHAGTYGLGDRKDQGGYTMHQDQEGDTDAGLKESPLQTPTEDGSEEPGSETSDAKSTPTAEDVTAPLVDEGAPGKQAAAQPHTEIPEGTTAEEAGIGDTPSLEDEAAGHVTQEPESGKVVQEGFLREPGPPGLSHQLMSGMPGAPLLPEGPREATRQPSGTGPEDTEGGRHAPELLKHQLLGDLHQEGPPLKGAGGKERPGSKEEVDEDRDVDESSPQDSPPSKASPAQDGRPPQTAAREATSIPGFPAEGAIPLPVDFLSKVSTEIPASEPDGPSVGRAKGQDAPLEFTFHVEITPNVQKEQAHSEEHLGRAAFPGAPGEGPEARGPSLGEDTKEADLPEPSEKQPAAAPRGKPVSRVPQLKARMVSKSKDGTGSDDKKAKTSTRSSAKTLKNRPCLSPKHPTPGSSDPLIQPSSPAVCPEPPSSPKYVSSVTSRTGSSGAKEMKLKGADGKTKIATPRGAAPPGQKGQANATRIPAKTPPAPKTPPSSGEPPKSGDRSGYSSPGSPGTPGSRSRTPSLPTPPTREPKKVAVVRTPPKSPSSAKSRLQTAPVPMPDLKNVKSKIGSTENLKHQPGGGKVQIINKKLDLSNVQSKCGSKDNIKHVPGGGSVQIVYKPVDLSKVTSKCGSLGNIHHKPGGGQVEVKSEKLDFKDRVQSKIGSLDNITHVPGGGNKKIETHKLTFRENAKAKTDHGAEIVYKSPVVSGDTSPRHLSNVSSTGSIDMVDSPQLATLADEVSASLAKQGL

Structure (SMILES)	inhibition [2]	further results
CC(=O)C1=C([O-])C=C2Oc3c(C(C)=O)c(O)c(C)c(O)c3[C@]2(C)C1=O.[Na+]	inactive	Activity [1]: Toxic
O=c1c(O)c(-c2cc(O)c(O)c(O)c2)oc2cc(O)cc(O)c12	85.9%	–
CC(=O)c1c(O)c(C)c(O)c2c1OC1=CC(=O)/C(=C(/C)N[C@@H](Cc3c[nH]c4ccccc34)C(=O)O)C(=O)[C@@]12C	47.6%	–
CC(=O)c1c(O)c(C)c(O)c2c1OC1=CC(=O)/C(=C(/C)Nc3c(C)cc(O)cc3C)C(=O)[C@@]12C	inactive	–
CC(=O)c1c(O)c(C)c(O)c2c1OC1=CC(=O)/C(=C(/C)Nc3cccc(N(C)C)c3)C(=O)[C@@]12C	11.3%	–
CC(=O)c1c(O)c(C)c(O)c2c1OC1=CC(=O)/C(=C(/C)Nc3ccc(O)cn3)C(=O)[C@@]12C	58.3%	inhibition [3]: inactive; inhibition [4]: Active
CC(=O)c1c(O)c(C)c(O)c2c1OC1=CC(=O)/C(=C(/C)NCCCCCO)C(=O)[C@@]12C	inactive	–
CC(=O)c1c(O)c(C)c(O)c2c1OC1=CC(=O)/C(=C(/C)Nc3ccc(C(=O)O)c(O)c3)C(=O)[C@@]12C	27.6%	–
COc1cc(N/C(C)=C2\C(=O)C=C3Oc4c(C(C)=O)c(O)c(C)c(O)c4[C@@]3(C)C2=O)cc(OC)c1OC	5.4%	–
CC(=O)c1c(O)c(C)c(O)c2c1OC1=Cc3c(c(C)nn3-c3ccc(C(=O)O)cc3)C(=O)[C@@]12C	51.7%	inhibition [3]: Active; Activity [5]: Active; Activity [6]: Non-Toxic; Activity [1]: Non-Toxic; inhibition [7]: Active; inhibition [8]: Active; Activity [9]: Non-Toxic; Time [10]: 18.5 s; Activity [11]: Non-Toxic; inhibition at 10 µM [12]: 41%; Activity [13]: Toxic; inhibition [4]: Active; Activity [14]: Active; Activity [15]: Non-Toxic; inhibition [16]: 50%

More lines, main results first:

inhibition [2]	Structure (SMILES)	further results
22%	CC(=O)c1c(O)c(C)c(O)c2c1OC1=CC(=O)/C(=C(/C)Nc3cc(Cl)ccc3O)C(=O)[C@@]12C	–
40.4%	CC(=O)c1c(O)c(C)c(O)c2c1OC1=Cc3c(c(C)nn3-c3cccc(C(=O)O)c3)C(=O)[C@@]12C	–
46.8%	CC(=O)c1c(O)c(C)c(O)c2c1OC1=Cc3c(c(C)nn3-c3ccc(S(N)(=O)=O)cc3)C(=O)[C@@]12C	–
inactive	CC(=O)c1c(O)c(C)c(O)c2c1OC1=Cc3c(c(C)nn3S(=O)(=O)c3ccccc3)C(=O)[C@@]12C	–
30.3%	CC(=O)c1c(O)c(C)c(O)c2c1OC1=Cc3c(c(C)nn3-c3cccc(F)c3)C(=O)[C@@]12C	–
7.7%	COc1ccc(-n2nc(C)c3c2C=C2Oc4c(C(C)=O)c(O)c(C)c(O)c4[C@@]2(C)C3=O)cn1	–
17.1%	CC(=O)c1c(O)c(C)c(O)c2c1OC1=Cc3c(c(C)nn3-c3ccccn3)C(=O)[C@@]12C	–
48.2%	CC(=O)c1c(O)c(C)c(O)c2c1OC1=CC(=O)/C(=C(/C)Nc3ccc(N4CCN(C)CC4)cc3)C(=O)[C@@]12C	–
38%	CC(=O)c1c(O)c(C)c(O)c2c1OC1=Cc3c(c(C)nn3-c3cnccn3)C(=O)[C@@]12C	–
22.5%	CC(=O)c1c(O)c(C)c(O)c2c1OC1=Cc3[nH]nc(C)c3C(=O)[C@@]12C	–
32.8%	CC(=O)c1c(O)c(C)c(O)c2c1OC1=Cc3c(c(C)nn3-c3ccccc3C(=O)O)C(=O)[C@@]12C	–
28.7%	CC(=O)c1c(O)c(C)c(O)c2c1OC1=Cc3c(c(C)nn3-c3ccc(S(C)(=O)=O)cc3)C(=O)[C@@]12C	–
